{"source": "ChEMBL document CHEMBL4033651", "about": "“Exploration of flexible phenylpropylurea scaffold as novel cardiac myosin activators for the treatment of systolic heart failure” (Eur J Med Chem, 2017)", "assay_type_in_all_cases": "functional", "key": {"Rattus norvegicus [1]": {"tested_on": "Rattus norvegicus", "test": "Effect on hemodynamic parameters in Sprague-Dawley rat heart assessed as heart rate at 4 ug/kg/min (reference value: 260 to 322 bpm)"}, "Rattus norvegicus [2]": {"tested_on": "Rattus norvegicus", "test": "Effect on hemodynamic parameters in Sprague-Dawley rat heart assessed as end-systolic pressure at 2 ug/kg/min (reference value: 97.85 mmHg)"}, "Rattus norvegicus [3]": {"tested_on": "Rattus norvegicus", "test": "Effect on hemodynamic parameters in Sprague-Dawley rat heart assessed as end-diastolic pressure at 2 ug/kg/min (reference value: 7.68 mmHg)"}, "Rattus norvegicus [4]": {"tested_on": "Rattus norvegicus", "test": "Effect on hemodynamic parameters in Sprague-Dawley rat heart assessed as dPdT min at 4 ug/kg/min (reference value: -5462 to -4898 mmHg/s)"}, "Rattus norvegicus [5]": {"tested_on": "Rattus norvegicus", "test": "Effect on hemodynamic parameters in Sprague-Dawley rat heart assessed as dPdT max at 2 ug/kg/min (reference value: 5214 mmHg/s)"}, "Rattus norvegicus [6]": {"tested_on": "Rattus norvegicus", "test": "Effect on hemodynamic parameters in Sprague-Dawley rat heart assessed as dPdT min at 2 ug/kg/min (reference value: -5462 mmHg/s)"}, "Rattus norvegicus [7]": {"tested_on": "Rattus norvegicus", "test": "Effect on hemodynamic parameters in Sprague-Dawley rat heart assessed as end-systolic pressure at 4 ug/kg/min (reference value: 94.65 to 97.85 mmHg)"}, "Rattus norvegicus [8]": {"tested_on": "Rattus norvegicus", "test": "Positive inotropic activity in Sprague-Dawley rat heart assessed as heart rate at 8 ug/kg/min for 3 mins by echocardiographic analysis (reference value: 281 to 347 bpm)"}, "Rattus norvegicus [9]": {"tested_on": "Rattus norvegicus", "test": "Effect on hemodynamic parameters in Sprague-Dawley rat heart assessed as dPdT max at 4 ug/kg/min (reference value: 4985 to 5214 mmHg/s)"}, "Rattus norvegicus [10]": {"tested_on": "Rattus norvegicus", "test": "Positive inotropic activity in Sprague-Dawley rat heart assessed as fractional shortening at 16 ug/kg/min for 3 mins by echocardiographic analysis (reference value: 38.60 to 55.81%)", "in_short": "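Seven-week-old male Sprague-Dawley rats under 1.5 % isoflurane via nosecone. Drug given through a right internal jugular vein central line. Left ventricular fractional shortening and ejection fraction measured by echocardiography with and without sample, expressed as % increase.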"}, "Rattus norvegicus [11]": {"tested_on": "Rattus norvegicus", "test": "Effect on hemodynamic parameters in Sprague-Dawley rat heart assessed as end-systolic pressure at 16 ug/kg/min (reference value: 87.48 to 97.85 mmHg)"}, "Rattus norvegicus [12]": {"tested_on": "Rattus norvegicus", "test": "Effect on hemodynamic parameters in Sprague-Dawley rat heart assessed as dPdT min at 8 ug/kg/min (reference value: -5462 to -4611 mmHg/s)"}, "Rattus norvegicus [13]": {"tested_on": "Rattus norvegicus", "test": "Positive inotropic activity in Sprague-Dawley rat heart assessed as left ventricular internal diameter end systole at 8 ug/kg/min for 3 mins by echocardiographic analysis (reference value: 2.50 to 4.78 mm)", "in_short": "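Male Sprague-Dawley rats, seven weeks old, anaesthetised with 1.5 % isoflurane given by nosecone. Compound infused through the right internal jugular vein, used as a central venous line. Left ventricular dimensions measured by echocardiography.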"}, "Rattus norvegicus [14]": {"tested_on": "Rattus norvegicus", "test": "Effect on hemodynamic parameters in Sprague-Dawley rat heart assessed as end-diastolic pressure at 4 ug/kg/min (reference value: 7.68 to 9.83 mmHg)"}, "Rattus norvegicus [15]": {"tested_on": "Rattus norvegicus", "test": "Effect on hemodynamic parameters in Sprague-Dawley rat heart assessed as heart rate at 2 ug/kg/min (reference value: 322 bpm)"}, "Rattus norvegicus [16]": {"tested_on": "Rattus norvegicus", "test": "Positive inotropic activity in Sprague-Dawley rat heart assessed as left ventricular internal diameter end diastole at 16 ug/kg/min for 3 mins by echocardiographic analysis (reference value: 5.66 to 7.80 mm)"}, "Rattus norvegicus [17]": {"tested_on": "Rattus norvegicus", "test": "Effect on hemodynamic parameters in Sprague-Dawley rat heart assessed as end-systolic pressure at 8 ug/kg/min (reference value: 87.48 to 97.85 mmHg)"}, "Rattus norvegicus [18]": {"tested_on": "Rattus norvegicus", "test": "Effect on hemodynamic parameters in Sprague-Dawley rat heart assessed as end-systolic pressure at 64 ug/kg/min (reference value: 87.48 mmHg)"}, "Rattus norvegicus [19]": {"tested_on": "Rattus norvegicus", "test": "Effect on hemodynamic parameters in Sprague-Dawley rat heart assessed as dPdT max at 32 ug/kg/min (reference value: 4162 mmHg/s)"}, "Rattus norvegicus [20]": {"tested_on": "Rattus norvegicus", "test": "Effect on hemodynamic parameters in Sprague-Dawley rat heart assessed as dPdT max at 64 ug/kg/min (reference value: 4162 mmHg/s)"}, "Rattus norvegicus [21]": {"tested_on": "Rattus norvegicus", "test": "Effect on hemodynamic parameters in Sprague-Dawley rat heart assessed as heart rate at 128 ug/kg/min (reference value: 274 bpm)"}, "Rattus norvegicus [22]": {"tested_on": "Rattus norvegicus", "test": "Effect on hemodynamic parameters in Sprague-Dawley rat heart assessed as dPdT min at 128 ug/kg/min (reference value: -4611 mmHg/s)"}, "Rattus norvegicus [23]": {"tested_on": "Rattus norvegicus", "test": "Effect on hemodynamic parameters in Sprague-Dawley rat heart assessed as dPdT min at 64 ug/kg/min (reference value: -4611 mmHg/s)"}, "Rattus norvegicus [24]": {"tested_on": "Rattus norvegicus", "test": "Effect on hemodynamic parameters in Sprague-Dawley rat heart assessed as heart rate at 32 ug/kg/min (reference value: 274 bpm)"}, "Rattus norvegicus [25]": {"tested_on": "Rattus norvegicus", "test": "Effect on hemodynamic parameters in Sprague-Dawley rat heart assessed as end-diastolic pressure at 64 ug/kg/min (reference value: 9.64 mmHg)"}, "Rattus norvegicus [26]": {"tested_on": "Rattus norvegicus", "test": "Effect on hemodynamic parameters in Sprague-Dawley rat heart assessed as dPdT min at 32 ug/kg/min (reference value: -4611 mmHg/s)"}, "Rattus norvegicus [27]": {"tested_on": "Rattus norvegicus", "test": "Effect on hemodynamic parameters in Sprague-Dawley rat heart assessed as heart rate at 64 ug/kg/min (reference value: 274 bpm)"}, "Rattus norvegicus [28]": {"tested_on": "Rattus norvegicus", "test": "Effect on hemodynamic parameters in Sprague-Dawley rat heart assessed as end-systolic pressure at 32 ug/kg/min (reference value: 87.48 mmHg)"}, "Rattus norvegicus [29]": {"tested_on": "Rattus norvegicus", "test": "Effect on hemodynamic parameters in Sprague-Dawley rat heart assessed as end-diastolic pressure at 128 ug/kg/min (reference value: 9.64 mmHg)"}, "Rattus norvegicus [30]": {"tested_on": "Rattus norvegicus", "test": "Effect on hemodynamic parameters in Sprague-Dawley rat heart assessed as end-systolic pressure at 128 ug/kg/min (reference value: 87.48 mmHg)"}, "Rattus norvegicus [31]": {"tested_on": "Rattus norvegicus", "test": "Effect on hemodynamic parameters in Sprague-Dawley rat heart assessed as end-diastolic pressure at 32 ug/kg/min (reference value: 9.64 mmHg)"}, "Rattus norvegicus [32]": {"tested_on": "Rattus norvegicus", "test": "Effect on hemodynamic parameters in Sprague-Dawley rat heart assessed as dPdT max at 128 ug/kg/min (reference value: 4162 mmHg/s)"}}}
{"smiles": "COC(=O)N1CCN(Cc2cccc(NC(=O)Nc3ccc(C)nc3)c2F)CC1", "note": "[OMECAMTIV MECARBIL]", "values": [{"measurement": "Activity", "setting": "Rattus norvegicus [1]", "value": 326, "unit": "bpm"}, {"measurement": "Activity", "setting": "Rattus norvegicus [2]", "value": 109.76, "unit": "mmHg"}, {"measurement": "Activity", "setting": "Rattus norvegicus [3]", "value": 7.65, "unit": "mmHg"}, {"measurement": "Activity", "setting": "Rattus norvegicus [4]", "value": -6516, "unit": "mmHg/s"}, {"measurement": "Activity", "setting": "Rattus norvegicus [5]", "value": 6320, "unit": "mmHg/s"}, {"measurement": "Activity", "setting": "Rattus norvegicus [6]", "value": -6628, "unit": "mmHg/s"}, {"measurement": "Activity", "setting": "Rattus norvegicus [7]", "value": 108.85, "unit": "mmHg"}, {"measurement": "Activity", "setting": "Rattus norvegicus [8]", "value": 370, "unit": "bpm"}, {"measurement": "Activity", "setting": "Rattus norvegicus [9]", "value": 6645, "unit": "mmHg/s"}, {"measurement": "Activity", "setting": "Rattus norvegicus [10]", "value": 60.81, "unit": "%"}, {"measurement": "Activity", "setting": "Rattus norvegicus [11]", "value": 108.91, "unit": "mmHg"}, {"measurement": "Activity", "setting": "Rattus norvegicus [12]", "value": -5547, "unit": "mmHg/s"}, {"measurement": "Activity", "setting": "Rattus norvegicus [13]", "value": 2.33, "unit": "mm"}, {"measurement": "Activity", "setting": "Rattus norvegicus [14]", "value": 7, "unit": "mmHg"}, {"measurement": "Activity", "setting": "Rattus norvegicus [15]", "value": 322, "unit": "bpm"}, {"measurement": "Activity", "setting": "Rattus norvegicus [16]", "value": 6.5, "unit": "mm"}, {"measurement": "Activity", "setting": "Rattus norvegicus [17]", "value": 104.3, "unit": "mmHg"}]}
{"smiles": "O=C(NCCCc1ccccc1)NCc1ccccc1", "values": [{"measurement": "Activity", "setting": "Rattus norvegicus [18]", "value": 108.41, "unit": "mmHg"}, {"measurement": "Activity", "setting": "Rattus norvegicus [19]", "value": 4744, "unit": "mmHg/s"}, {"measurement": "Activity", "setting": "Rattus norvegicus [20]", "value": 5382, "unit": "mmHg/s"}, {"measurement": "Activity", "setting": "Rattus norvegicus [21]", "value": 284, "unit": "bpm"}, {"measurement": "Activity", "setting": "Rattus norvegicus [8]", "value": 412, "unit": "bpm"}, {"measurement": "Activity", "setting": "Rattus norvegicus [22]", "value": -6346, "unit": "mmHg/s"}, {"measurement": "Activity", "setting": "Rattus norvegicus [10]", "value": 71.65, "unit": "%"}, {"measurement": "Activity", "setting": "Rattus norvegicus [11]", "value": 94.26, "unit": "mmHg"}, {"measurement": "Activity", "setting": "Rattus norvegicus [12]", "value": -5583, "unit": "mmHg/s"}, {"measurement": "Activity", "setting": "Rattus norvegicus [23]", "value": -6138, "unit": "mmHg/s"}, {"measurement": "Activity", "setting": "Rattus norvegicus [13]", "value": 1.58, "unit": "mm"}, {"measurement": "Activity", "setting": "Rattus norvegicus [24]", "value": 268, "unit": "bpm"}, {"measurement": "Activity", "setting": "Rattus norvegicus [25]", "value": 16.85, "unit": "mmHg"}, {"measurement": "Activity", "setting": "Rattus norvegicus [26]", "value": -5375, "unit": "mmHg/s"}, {"measurement": "Activity", "setting": "Rattus norvegicus [27]", "value": 277, "unit": "bpm"}, {"measurement": "Activity", "setting": "Rattus norvegicus [28]", "value": 95.74, "unit": "mmHg"}, {"measurement": "Activity", "setting": "Rattus norvegicus [29]", "value": 24.12, "unit": "mmHg"}, {"measurement": "Activity", "setting": "Rattus norvegicus [30]", "value": 113.24, "unit": "mmHg"}, {"measurement": "Activity", "setting": "Rattus norvegicus [31]", "value": 12.26, "unit": "mmHg"}, {"measurement": "Activity", "setting": "Rattus norvegicus [32]", "value": 6146, "unit": "mmHg/s"}, {"measurement": "Activity", "setting": "Rattus norvegicus [16]", "value": 5.57, "unit": "mm"}, {"measurement": "Activity", "setting": "Rattus norvegicus [17]", "value": 96.04, "unit": "mmHg"}]}
